Where “and” joins values, the source holds several entries; their conditions need not be identical. Equal values may be shown once.

Common to all, as to format: functional
The species named for experiment [1] is Homo sapiens. The experiment can be described thus: In vitro methemoglobin (metHb) forming activity in normal human erythrocytes. The procedure, abridged: (§1)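 Blood (30–40 mL) from normal or G6PD-deficient human volunteers, anticoagulated with sodium edetate. Washed erythrocytes suspended to 50% in buffered dextrose saline, incubated with each compound at 37 °C for 2 h. Reaction stopped on ice for 5 min. Cells spun at 1500g for 10 min at 5 °C, washed twice in ice-cold buffered saline dextrose, resuspended to 50%.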

The species named for experiment [2] is Homo sapiens. The experiment can be described thus: In vitro methemoglobin (metHb) forming activity in normal human erythrocytes at 0.05 mM. The method, boiled down: as §1
Experiment [3] is filed under the species Homo sapiens. The experiment can be described thus: In vitro decreasing the GSH content in normal in human erythrocytes at 0.05 mM. The method, boiled down: as §1
The species entered for experiment [4] is Homo sapiens. As to the kind of experiment: In vitro decreasing the GSH content in normal in human erythrocytes at 0.01 mM. The procedure, abridged: as §1
The species named for experiment [5] is Homo sapiens. The experiment can be described thus: In vitro methemoglobin (metHb) forming activity in Glucose-6-phosphate dehydrogenase- (G6PD-) deficient human erythrocytes at 0.05 mM. The method, boiled down: as §1

With `CC(CCCN)Nc1cc(O)cc2cccnc12` (stereo unspecified), the Methemoglobin is 1.1% in the experiment filed under Homo sapiens [1]; 1.1% in the experiment filed under Homo sapiens [2]; 1.7% and 1.2% in the experiment listed under Homo sapiens [5]. Besides, the GSH level in the experiment listed under Homo sapiens [3] was 63.4% and 44.8%. Besides, the “GSH level (mg)” value in the experiment filed under Homo sapiens [4] is 63.8% and 45.8%.
With `COc1cc(N)c2ncccc2c1O`, the Methemoglobin in the experiment filed under Homo sapiens [2] was 34.2%; in the experiment listed under Homo sapiens [5], 43.8% and 22.3%.
As to `Nc1cc(O)c(O)c2cccnc12` [5,6-DIHYDROXY-8-AMINOQUINOLINE], the Methemoglobin in the experiment listed under Homo sapiens [1] stood at 4.8%; in the experiment listed under Homo sapiens [2], 22.3%.
The matching figures for `CC(CCCN)Nc1cc(O)c(O)c2cccnc12` (stereo unspecified) [5-HYDROXYDESMETHYLPRIMAQUINE]: 4.2% and 16.3%.
As to `COc1cc(NC(C)CCCN)c2ncccc2c1O` (stereo unspecified) [5-HYDROXYPRIMAQUINE], the Methemoglobin amounted to 3.4% in the experiment filed under Homo sapiens [1] and 12.8% in the experiment filed under Homo sapiens [2].
With `COc1cc(NC(C)CCCN)c2ncccc2c1` (stereo unspecified) [PRIMAQUINE], the Methemoglobin in the experiment filed under Homo sapiens [2] is 1%; in the experiment filed under Homo sapiens [5] it was 1.3%. Also, the GSH level in the experiment listed under Homo sapiens [3] is 60% and 47.4%.

These data come from ChEMBL document CHEMBL1122627, “Synthesis of certain hydroxy analogues of the antimalarial drug primaquine and their in vitro methemoglobin-producing and glutathione-depleting activity in human erythrocytes” (1984).
